ChEMBL document CHEMBL3792306, “Antichagasic and trichomonacidal activity of 1-substituted 2-benzyl-5-nitroindazolin-3-ones and 3-alkoxy-2-benzyl-5-nitro-2H-indazoles” (Eur J Med Chem, 2016)

Experiments:
[1] = Selectivity index, ratio of CC50 for african green monkey Vero cells to IC50 for metronidazole-sensitive Trichomonas vaginalis JH31A#4 trophozoites; format: functional
How it was run: (§1)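 Selectivity index = Vero CC50 (24 h resazurin, probit) divided by trophozoite IC50 (24 h resazurin, probit) for the named T. vaginalis isolate.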

[2] = Selectivity index, ratio of CC50 for african green monkey Vero cells to IC50 for metronidazole-resistant Trichomonas vaginalis IR78 trophozoites; format: functional; how it was run: as §1
Trichomonas vaginalis [3] = test: Trichomonacidal activity against metronidazole-sensitive Trichomonas vaginalis JH31A#4 trophozoites after 24 hrs by resazurin dye based fluorescence assay; format: functional, organism-based; details: JH31A#4, 24 h
How it was run: (§2)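 Trophozoites in TYM with 10% FBS, 37 °C, 5% CO₂, seeded at 10⁵/mL in glass tubes. After 5 h, compounds added at 9.37–300 µM final (DMSO <0.2%). Viability read by resazurin fluorimetry after 24 h at 37 °C. Metronidazole 25 µM as reference. At least two runs in triplicate; IC50 with 95% limits by probit.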

[4] = Cytotoxicity against african green monkey Vero cells assessed as inhibition of cell growth after 24 hrs by resazurin dye based fluorescence assay; details: chlorocebus sabaeus
How it was run: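 Vero CCL-81 cells (50,000/well, RPMI with 10% FBS) attached 6 h at 37 °C, then 24 h with compound. Resazurin added for 3 h, fluorescence at ex 535/em 590 nm. Triplicates in two independent assays; CC50 and 95% confidence limits by probit analysis.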

Trypanosoma cruzi [5] = test: Antichagasic activity against Trypanosoma cruzi CL-B5 epimastigotes […] assessed as growth inhibition after 72 hrs by beta galactosidase reporter gene assay; format: functional, organism-based
How it was run: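 Then CPRG (200 µM final, pH 7.4) in Triton X-100 added for 3 h at 37 °C, A595 read. Triplicates, three independent runs; IC50 from dose–response of %growth inhibition, mean ± SD.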

[6] = Cytotoxicity against african green monkey Vero cells assessed as inhibition of cell growth at 300 uM after 24 hrs by resazurin dye based fluorescence assay; details: chlorocebus sabaeus, read-out: Activity
[7] = Selectivity index, ratio of LC50 for mouse L929 cells to IC50 for Trypanosoma cruzi CL-B5 lacZ epimastigotes […]; format: toxicity, cell-based; details: read-out: Ratio LC50/IC50
How it was run: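 SI = LC50 (L929, 48 h resazurin) / epimastigote IC50. […] CPRG (200 µM final, 0.9% Triton X-100, pH 7.4) added for 3 h at 37 °C, A595 read. Triplicates, n = 3; IC50 from %EGI curves.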

Trichomonas vaginalis [8] = test: Trichomonacidal activity against metronidazole-resistant Trichomonas vaginalis IR78 trophozoites after 24 hrs by resazurin dye based fluorescence assay; format: functional, organism-based; details: IR78, 24 h; how it was run: as §2
[9] = Cytotoxicity against mouse L929 cells after 48 hrs by resazurin assay; format: cell-based; details: read-out: LC50
How it was run: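 L929 fibroblasts, 15×10^3 cells/well in MEM, attached 3 h. Exposed to compounds for 48 h at 37 °C, 5% CO2. Resazurin (2 mM solution in PBS) added for 3 h; fluorescence read at 535/590 nm to give % cytotoxicity. Triplicate wells, three independent runs. LC50 taken from concentration vs %C curves, mean ± SD.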

[10] = Cytotoxicity against mouse Cardiomyocytes after 48 hrs by Prestoblue assay; design: species or system Cardiomyocyte; details: read-out: LC50
How it was run: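 Primary embryonic cardiac cells from Swiss mice, grown in DMEM with CaCl2, L-glutamine, 5% FBS and chick embryo extract. Seeded at 6×10^4 cells/well on gelatin, pre-incubated 24 h, then exposed to compounds for 48 h at 37 °C, 5% CO2. Morphology and contractility checked by light microscopy. PrestoBlue added for 5 h, absorbance read at 570/600 nm. Triplicates, n = 3; LC50 from dose–response, mean ± SD.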

Trypanosoma cruzi [11] = test: Antichagasic activity against Trypanosoma cruzi Y strain epimastigotes […] assessed as growth inhibition after 48 hrs by resazurin assay; format: functional, organism-based
How it was run: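 Y strain epimastigotes (3 × 10⁶/mL, log phase, pre-grown overnight at 28 °C) exposed 48 h at 28 °C, cell-free. Resazurin added for 5 more h, fluorescence read at ex 535/em 590 nm. Triplicates, three independent runs; IC50 from %growth inhibition curves, mean ± SD.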

Trypanosoma cruzi [12] = test: Antichagasic activity against Trypanosoma cruzi CL-B5 intracellular amastigotes in mouse L929 cells assessed as growth inhibition after 7 days by beta galactosidase reporter gene assay; format: functional, organism-based; details: CL-B5, L929, 168 h
How it was run: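 L929 fibroblasts (10,000/well, MEM) infected overnight at 33 °C, 5% CO₂ with CL-B5 lacZ tissue-culture trypomastigotes (1:6 cell:parasite). Washed, then 7 days with compound in fresh MEM. CPRG (400 µM final, pH 7.4) in 3% Triton X-100 for 3 h at 37 °C, A595. Triplicates; IC50 from %amastigote growth inhibition curves, mean ± SD.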

Trypanosoma cruzi [13] = test: Antichagasic activity against Trypanosoma cruzi Y strain amastigotes in mouse cardiomyocytes assessed as growth inhibition after 48 hrs by giemsa staining based assay; format: functional, organism-based
How it was run: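 Primary embryonic Swiss mouse cardiac cells (100,000/well on gelatin-coated coverslips) infected 24 h with Y strain bloodstream trypomastigotes (1:10), washed, then 48 h with compound in DMEM. Bouin-fixed, Giemsa-stained. Infected cells and parasites per infected cell scored in 400 cells in duplicate; endocytic index = product. IC50 from %EI curves, mean ± SD.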

Trypanosoma cruzi [14] = test: Antichagasic activity against Trypanosoma cruzi Tulahuen amastigotes in mouse L929 cells assessed as growth inhibition after 96 hrs by beta galactosidase reporter gene assay; format: functional, organism-based; details: L929, 96 h
How it was run: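 L929 cells (4000/well, RPMIS) held 24 h at 37 °C, then exposed 2 h to Tulahuen C4 lacZ trypomastigotes (1:10). Infection established 48 h, then compounds for 96 h at 37 °C, 5% CO₂. 500 µM CPRG in 0.5% Nonidet P40 for 18 h, A570. Triplicates; IC50 from %inhibition curves, mean ± SD.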

[15] = Selectivity index, ratio of LC50 for mouse L929 cells to IC50 for Trypanosoma cruzi CL-B5 lacZ amastigotes in mouse L929 cells; format: toxicity, cell-based; details: read-out: Ratio LC50/IC50
How it was run: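 SI = LC50 (L929, 48 h resazurin) / amastigote IC50. Amastigotes: L929 cells (10,000/well, MEM) infected overnight at 33 °C with CL-B5 lacZ tissue-culture trypomastigotes (1:6 cell:parasite), washed, then exposed to compounds for 7 days. CPRG (400 µM final, 3% Triton X-100, pH 7.4) added for 3 h at 37 °C, A595 read. Triplicates; IC50 from %AGI curves. Assayed only when epimastigote SI warranted.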

| SMILES | Ratio CC50/IC50 [1] | Ratio CC50/IC50 [2] | IC50 (Trichomonas vaginalis [3]) [µM] | CC50 at 24 h [4] [µM] | IC50 (Trypanosoma cruzi [5]) [µM] | inhibition at 24 h, 300 µM [6] [%] | selectivity ratio [7] | IC50 (Trichomonas vaginalis [8]) [µM] | CC50 at 48 h [9] [µM] | CC50 at 48 h [10] [µM] | IC50 (Trypanosoma cruzi [11]) [µM] | IC50 (Trypanosoma cruzi [12]) [µM] | IC50 (Trypanosoma cruzi [13]) [µM] | IC50 (Trypanosoma cruzi [14]) [µM] | selectivity ratio [15] |
| --- | --- | --- | --- | --- | --- | --- | --- | --- | --- | --- | --- | --- | --- | --- | --- |
| O=[N+]([O-])c1ccc2nn(Cc3ccccc3)c(OCCCO)c2c1 | >41.4 | >32.9 | 7.25 | > 300 | 64.9 | 14.5 | > 3.94 | 9.11 | > 256 | – | – | – | – | – | – |
| O=c1c2cc([N+](=O)[O-])ccc2n(CCO)n1Cc1ccccc1 | >16.7 | – | 17.9 | > 300 | 1.58 | < 20 | > 162 | – | > 256 | > 100 | 3.18 | 0.22 | 0.6 | 0.81 | > 1160 |
| O=[N+]([O-])c1ccc2nn(Cc3ccccc3)c(OCCCBr)c2c1 | 29 | 13.8 | 18.6 | 539 | 39 | < 20 | 1.51 | 39.1 | 59 | – | – | – | – | – | – |
| O=C(Cn1ccnc1[N+](=O)[O-])NCc1ccccc1 [BENZNIDAZOLE] | – | – | – | – | 22.7 | – | > 11.3 | – | > 256 | > 100 | – | 0.68 | 1.77 | 1.66 | > 376 |
